Experiment [1] is filed under the species Homo sapiens. In words: Antiinflammatory activity against human primary chondrocytes assessed as inhibition of IL-1beta-induced iNOS protein expression level after 30 mins by Western blotting analysis relative to IL-1beta treated control. In kind it is functional. The gist of the method: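 Serum-starved primary human chondrocytes pretreated 30 min with compound in DMSO (≤0.1% final), then IL-1β 10 ng/mL for 24 h. Total extracts immunoblotted with mouse monoclonal anti-human iNOS and detected by chemifluorescence. Band intensity normalized to β-tubulin or actin and expressed relative to IL-1β alone. Mean ± SEM, ≥4 independent experiments; paired t test.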
(Immunoblotting shows a protein as a band on a membrane.)

Experiment [2] concerns the target T1, c-Jun N-terminal kinase, JNK (Homo sapiens) (UniProt P45983+P53779+P45984). In words: Inhibition of IL-1beta-induced JNK phosphorylation in human primary chondrocytes at 200 ug/ml by Western blotting analysis relative to IL-1beta treated control. Conditions: values are per cent of control. In kind it is cell-based.
Experiment [3] concerns the target MAP kinase p38 (Homo sapiens) (UniProt O15264+Q15759+Q16539+P53778). In words: Inhibition of IL-1beta-induced p38 MAPK phosphorylation in human primary chondrocytes at 200 ug/ml by Western blotting analysis relative to IL-1beta treated control. In kind it is cell-based.
In experiment [4] the test system is C28/I2. In words: Inhibition of NFkappaB activation in human C28/I2 cells assessed as reduction of IL-1beta-induced IkappaBalpha phosphorylation at 200 ug/ml after 30 mins by Western blotting analysis relative to IL-1beta treated control; values are per cent of control.
Experiment [5] is described as follows: Antiinflammatory activity against human primary chondrocytes assessed as inhibition of IL-1beta-induced NO production at 200 ug/ml after 30 mins by Griess method relative to IL-1beta treated control; values are per cent of control. The settings on record: 0.5 h. (In general: The Griess reaction detects nitrite, a stable product of nitric oxide.)
The species entered for experiment [6] is Homo sapiens. In words: Antiinflammatory activity against human primary chondrocytes assessed as inhibition of IL-1beta-induced NO production at 10 to 25 ug/ml after 30 mins by Griess method. In kind it is functional.
Experiment [7] has as its system C28/I2. In words: Inhibition of NFkappaB activation in human C28/I2 cells assessed as reduction of IL-1beta-induced protein-DNA complex formation at 200 ug/ml after 30 mins by ELISA relative to IL-1beta treated control. In kind it is cell-based. The gist of the method: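 C28/I2 cells pretreated 30 min ± 200 μg/mL compound, then IL-1β 10 ng/mL for 30 min. Nuclear extracts incubated with biotinylated NF-κB consensus oligonucleotide in a colorimetric ELISA-type binding assay; absorbance taken as amount of active NF-κB–DNA complexes. Specificity checked with 10-fold molar excess of unlabeled wild-type or mutant oligonucleotide. Mean ± SEM, four experiments.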
In general terms: An ELISA detects its analyte on a solid surface through an enzyme-linked reagent.

Experiment [8] in a line: Chondroprotective activity in human primary chondrocytes assessed as effect on IL-1beta-induced collagen2/1 mRNA expression at 200 ug/ml by quantitative RT-PCR analysis relative to IL-1beta treated control. The class given is functional. The gist of the method: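 Primary human chondrocytes treated 24 h with IL-1β 10 ng/mL with or without 200 μg/mL compound after a 30 min pretreatment; TIMP-1, collagen I and collagen II mRNA measured by RT-PCR relative to IL-1β-only cells. The collagen II/collagen I mRNA ratio served as a differentiation index. Mean ± SEM of ≥4 independent experiments; paired t test.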

The target of experiment [9] is T1, c-Jun N-terminal kinase, JNK (Homo sapiens). In words: Inhibition of JNK activation in human primary chondrocytes assessed as reduction of IL-1beta-induced MMP13 mRNA expression at 200 ug/ml by quantitative RT-PCR analysis relative to IL-1beta treated control. In kind it is cell-based. In outline: (§1)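 Serum-starved primary human chondrocytes exposed 12 h to IL-1β 10 ng/mL with or without 200 μg/mL compound, the compound added 30 min before the stimulus. MMP-1 and MMP-13 mRNA quantified by RT-PCR and expressed versus IL-1β-treated cells. Mean ± SEM of at least four independent experiments; paired t test.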

Experiment [10] is filed under the species Homo sapiens. In words: Antiinflammatory activity against human primary chondrocytes assessed as inhibition of IL-1beta-induced iNOS mRNA expression after 30 mins by Western blotting analysis relative to IL-1beta treated control. In kind it is functional.
A short description of experiment [11]: Antiinflammatory activity against human primary chondrocytes assessed as IL-1beta-induced iNOS protein expression level after 30 mins by Western blotting analysis relative to IL-1beta treated control.
Experiment [12] deals with T1, c-Jun N-terminal kinase, JNK (Homo sapiens). In words: Inhibition of JNK activation in human primary chondrocytes assessed as reduction of IL-1beta-induced MMP1 mRNA expression at 200 ug/ml by quantitative RT-PCR analysis relative to IL-1beta treated control. The class given is cell-based. The gist of the method:
as §1

For experiment [13], the species on record is Homo sapiens. In words: Inhibition of NFkappaB activation in human primary chondrocytes assessed as reduction of IL-1beta-induced MMP1 mRNA expression at 200 ug/ml by quantitative RT-PCR analysis relative to IL-1beta treated control. In kind it is cell-based. The gist of the method: as §1
For experiment [14], the species on record is Homo sapiens. In words: Antiinflammatory activity against human primary chondrocytes assessed as inhibition of IL-1beta-induced NO production after 30 mins by Griess method. In kind it is functional.
Experiment [15] is filed under the species Homo sapiens. In words: Inhibition of NFkappaB activation in human primary chondrocytes assessed as reduction of IL-1beta-induced MMP13 mRNA expression at 200 ug/ml by quantitative RT-PCR analysis relative to IL-1beta treated control. The class given is cell-based. In outline: as §1

The structures appear in SMILES notation. Activity calls are given as the source filed them. The rule behind the calls is not given here.

The record followed here is ChEMBL document CHEMBL3108716, “Anti-inflammatory and chondroprotective activity of (+)-α-pinene: structural and enantiomeric selectivity” (2014).

`CC1=CC[C@H]2C[C@@H]1C2(C)C`: the inhibition entry in the experiment listed under Homo sapiens [1] is “Active”. The same molecule came in with a response, % of control in [2] of 65.8%. Also, the inhibition entry in experiment [3] is “inactive”. In the experiment with C28/I2 [4], the level, % of control is 58.4%. Moreover, in [5], the level, % of control at 200 µg/mL stood at 58.1%.
Consider `C=C1C(O)CC2CC1C2(C)C` (configuration not stated), for which, in the experiment listed under Homo sapiens [6], the inhibition entry is “inactive”.
On to `CC1(C)C2CC=C(CO)C1C2` (configuration not stated), for which, in the experiment filed under Homo sapiens [6], the inhibition entry was “inactive”.
Regarding `CC1(C)[C@@H]2CC=C(C=O)[C@H]1C2`, in the experiment listed under Homo sapiens [6], the inhibition entry was “inactive”.
Turning to `CC1(C)[C@H]2CC[C@@H](CO)[C@H]1C2`, the inhibition result in the experiment filed under Homo sapiens [6] is “inactive”.
Still for that read-out and setting: to `CC1=C[C@@H](O)[C@@H]2C[C@@H]1C2(C)C` belongs “inactive”.
`C[C@H]1CC[C@H]2C[C@@H]1C2(C)C`: the inhibition result in the experiment listed under Homo sapiens [1] is “Active”. Also, the inhibition result in the experiment filed under Homo sapiens [6] is “inactive”.
As to `CC1=CCC2CC1C2(C)C` (racemic) [ALPHA-PINENE], the level, % of control at 200 µg/mL in experiment [5] was 40.6%.
The same measure, in the same setting: to `C=C1CCC2CC1C2(C)C` (racemic) [BETA-PINENE] belongs 76.8%.
In the case of `CC1=CC[C@@H]2C[C@H]1C2(C)C` [1R-(+)-ALPHA-PINENE], the inhibition result (in the experiment with C28/I2 [7]; in experiment [9]; in the experiment filed under Homo sapiens [10]; in [12]; in the experiment filed under Homo sapiens [13]; in the experiment filed under Homo sapiens [15]) was “Active” throughout. The “fold change (FC)” value in experiment [8] turned out to be 2.6. In addition, the Activity in experiment [11] stood at 24.4%. Besides, in experiment [2], the response, % of control was 51.3%. Moreover, in [3], the inhibition result is “inactive”. Besides, the inhibition result in the experiment filed under Homo sapiens [14] was “Dose-dependent effect”. Besides, the level, % of control in the experiment with C28/I2 [4] worked out at 33.6%. For the same molecule, the level, % of control at 200 µg/mL in experiment [5] stood at 31.5%.
